This note sets out measurements from ChEMBL document CHEMBL1129786, “Ryanodine action at calcium release channels. 1. importance of hydroxyl substituents” (J Med Chem, 1996).

The species named for one assay is Rattus norvegicus. The experiment in a line: Inhibition of rat ventricular muscle strip contractility. It is filed as functional. As to conditions: Muscle tissue. The method in brief: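 Rat right ventricular muscle strips were held in water-jacketed baths of Krebs-Henseleit solution at 30 °C, aerated with O2-CO2 (95:5), at 0.5 g resting tension. Contraction was evoked by electrical stimulation and recorded on a polygraph. IC50 was taken from inhibition of contraction, using three to five experiments.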
The term IC50 denotes the concentration at which inhibition is half-maximal. Regarding `CC1CCC2(O)C3(C)CC4(O)OC2(C1O)C1(O)C3(O)C(OC(=O)c2ccc[nH]2)C(O)(C(C)C)C41C` (centres undefined), the concentration for half-maximal inhibition (IC50) was found to be 34 nM.

The species named for another assay is Rattus norvegicus. The experiment in a line: Potency relative to ryanodine inhibiting rat ventricular muscle strip contractility. Format: functional, Muscle tissue.
Conditions: not given
Put shortly: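 Right ventricular muscle strips from rat suspended in Krebs-Henseleit solution at 30 °C, aerated O2-CO2 95:5; resting tension 0.5 g. Contraction evoked by electrical stimulation was recorded and its inhibition measured. IC50 values are expressed relative to ryanodine; three to five experiments.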
`C=C1CCC23OB(CC)OC45C(OC(=O)c6ccc[nH]6)C(=C(C)C)C6(C)C(O)(CC24C)OC3(C1O)C65O` (centres undefined): the Potency is on record as 26.

The compound `CONC12C(OC(=O)c3ccc[nH]3)C(O)(C(C)C)C3(C)C1C14OC3(O)CC2(C)C1(O)CCC(C)C4O` (centres undefined) displayed a Potency below 1.1.

`C=C1CCC23OB(c4ccsc4)OC45C(OC(=O)c6ccc[nH]6)C(O)(C(C)C)C6(C)C(O)(CC24C)OC3(C1O)C56O` (centres undefined) displayed a Potency of 52.

In the case of `C=C1CCC23OB(O)OC45C(OC(=O)c6ccc[nH]6)C(O)(C(C)C)C6(C)C(O)(CC24C)OC3(C1O)C56O` (centres undefined), the Potency was determined as 28.

For `CC1CCC2(O)C3(OC4(O)CC2(C)C2(O)C(OC(=O)c5ccc[nH]5)C(O)(C(C)C)C4(C)C23)C1O` (centres undefined), the Potency is recorded as 64.

On to `CC1CCC2(O)C3(C)CC4(O)OC2(C1O)C1(O)C3(O)C(OC(=O)c2ccc[nH]2)C2(OC2(C)C)C41C` (stereo in doubt; 25), for which the Potency worked out at 24.

Turning to `C=C1CCC23OB(C)OC45C(OC(=O)c6ccc[nH]6)C(O)(C(C)C)C6(C)C(O)(CC24C)OC3(C1O)C56O` (centres undefined), the Potency is 100.

`C=C1CCC2(O)C3(C)CC4(O)OC2(C1O)C1(O)C3(O)C(OC(=O)c2cccn2C)C(O)(C(C)C)C41C` (centres undefined) registered a Potency of 100.

With `CC1CCC2(O)C3(OC4(O)CC2(C)C2(NO)C(OC(=O)c5ccc[nH]5)C(O)(C(C)C)C4(C)C23)C1O` (centres undefined), the Potency is reported as 4.9.

`C=C1CCC2(O)C3(C)CC4(O)OC25C1OP(=O)(NC)OC51C3(O)C(OC(=O)c2ccc[nH]2)C(O)(C(C)C)C41C` (centres undefined) had a Potency below 3.5.

In turn, `CC1CCC2(O)C3(C)CC4(O)OC2(C1O)C1(O)C3(O)C(OC(=O)c2ccc[nH]2)C(O)(C(C)C)C41C` (centres undefined) had a Potency of 100.

`CC1CCC2(O)C3(C)CC4(O)OC2(C1O)C1(O)C3(O)C(OC(=O)c2ccc[nH]2)C2(OC2(C)C)C41C` (stereo in doubt; 26) displayed a Potency of 3.4.

`CC1CCC2(O)C3(C)CC4(O)OC2(C1O)C1(O)C3(O)C(OC(=O)c2ccc[nH]2)C(O)(C(C)(C)O)C41C` (centres undefined) showed a Potency of 26.
